# Bioassay records: PubChem BioAssay, several laboratories
# APJ ag: APJ receptor agonism. P35414. CHO-K1 APJ PathHunter beta-arrestin, luminescence; 0% DMSO wells, 100% apelin. activation, % at 20 µM. actives 0.11% (n = 330,000). AID 2520;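 active = activation more than six SD over the plate average, tested at 20 µM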;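 also: 0% = DMSO alone and 100% = apelin-13 at 10 nM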
#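 Material: CHO-K1 APJ beta-arrestin complementation cell line; Input: cell density 1000 per well; Incubation: compound stimulation 90 min at 25 °C, detection 60 min; Signal: luminescence from split beta-galactosidase complementation, Galacton Star/Emerald II substrate; Controls: DMSO-only wells as negative, 10 nM Apelin-13 as positive control.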
# CXCR6 inh: inhibitors of human CXCR6 receptor. actives 0.36% (n = 360,000). O00574. AID 602244. inhibition, % at 20 µM. CHO-K1 PathHunter CXCR6 beta-arrestin, luminescence; in the data active = inhibition above about 34%, passing the limit was not always enough;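 also: antagonist mode with CXCL16 agonist at 10 nM final; 0% = 10 nM CXCL16 with DMSO and 100% = unstimulated wells without agonist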
# CCR6 antagonist: CCR6 (human) receptor antagonism; actives 0.49% (n = 340,000); P51684; inhibition, % at 20 µM; CHO-K1 CCR6 PathHunter beta-arrestin, luminescence, CCL20-stimulated;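 active = compounds whose inhibition of the agonist-driven luminescence signal at 20 µM reaches about 50%, limit read from the data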;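 also: cells stimulated with CCL20 at 14 nM final; plate controls were DMSO with CCL20 for no effect and DMSO without agonist for full effect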
# Target sequence (P51684 whole entry, looked up): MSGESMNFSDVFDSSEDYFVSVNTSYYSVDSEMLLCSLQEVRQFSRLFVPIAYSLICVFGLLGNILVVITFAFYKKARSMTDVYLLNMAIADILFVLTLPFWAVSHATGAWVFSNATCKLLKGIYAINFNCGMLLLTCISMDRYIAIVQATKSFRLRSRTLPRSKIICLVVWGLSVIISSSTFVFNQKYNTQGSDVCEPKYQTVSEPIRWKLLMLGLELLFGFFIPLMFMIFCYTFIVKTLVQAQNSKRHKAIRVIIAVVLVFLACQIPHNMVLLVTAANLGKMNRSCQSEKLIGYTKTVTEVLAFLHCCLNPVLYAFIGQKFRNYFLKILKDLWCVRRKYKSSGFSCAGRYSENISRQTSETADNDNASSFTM
# FXN GAA850 act: frataxin GAA850 promoter activation | HEK293 lucGAA850 FXN promoter luciferase reporter, 24 h; percent of 10 µM SAHA response | activation, % at 6 µM | actives 0.56% (n = 360,000) | AID 540364;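 active = activation above the average of all compounds screened plus 3 SD, cutoff fixed separately per campaign, cut at about 7.5% in these data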;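 also: 0% = DMSO wells and 100% = 10 µM SAHA wells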
# EBI2 antag: blocks human EBI2 receptor beta-arrestin signaling; AID 651636; P32249; inhibition, % at 5 µM; EBI2 beta-arrestin recruitment, luminescence, 7a,25-OHC stimulated; actives 0.81% (n = 360,000); in the data active = inhibition above about 38%;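 also: enzyme fragment complementation signal reports receptor beta-arrestin coupling in cells; 0% = agonist plus DMSO wells and 100% = wells without agonist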
# APJ antagonist: blocks the human apelin receptor APJ | P35414 | CHO-K1 APJ beta-arrestin complementation, luminescence | inhibition, % at 20 µM | actives 0.32% (n = 330,000) | AID 2521;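 active = inhibition above about 40% at 20 µM, limit read from the data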;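 also: cells challenged with 10 nM apelin-13 agonist together with compound; plate controls were apelin-13 plus DMSO wells for no effect and DMSO wells lacking apelin-13 for full effect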
# APJ ag conf: confirmation of human APJ apelin receptor agonists; shares compounds with APJ ag; CHO-K1 APJ PathHunter beta-arrestin, luminescence; activation, % at 20 µM; actives 10% (n = 310); AID 2764;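 active = activation above 40%, taking the highest of four retests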;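 also: plate controls were DMSO wells for no effect and apelin-13 at 10 nM for full effect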
# * = called active by the depositor; . = no result shown. Rows were chosen to be rich in hits. Some 2% of all compounds tested hit in one or more screens of this group.
SMILES,APJ ag,CXCR6 inh,CCR6 antagonist,FXN GAA850 act,EBI2 antag,APJ antagonist,APJ ag conf
CCOC(=O)c1sc(NC(=O)CN2C(=O)NC3(CC(C)CC(C)(C)C3)C2=O)cc1C (centres undefined),38*,4,-15,1,2,5,4
CCOc1ccccc1-c1nc(-c2ccc(NC(=O)Cc3ccc(OC)cc3)cc2)no1,22*,0,-1,2,0,-10,20
COc1ccc(-c2nc(N)nc(C(F)(F)F)c2-c2ccccc2OC)c(O)c1,2,1,-6,0,8,0,.
CC1=CC(=O)C(C(C)C)=C/C1=N/OS(=O)(=O)c1ccccc1,185*,-3,7,1,-44,-35,78*
CSC1=NC(C)(C)C=C(/C=C/c2ccc(Cl)cc2Cl)N1,-1,-2,16,0,15,22,.
CCCC(=O)Nc1nc2ccc(C(=O)OCC)cc2s1,0,0,19,4,-7,15,.
CN1CC(=O)N2C(c3cccc([N+](=O)[O-])c3)c3[nH]c4ccccc4c3C[C@H]2C1=O (some centres undefined),-2,16,17,-3,1,15,.
COc1ccc(OC)c(-c2nnc3n2N=C(c2ccc(OC)c(OC)c2)CS3)c1,-1,6,-2,1,-18,5,.
CCOC(=O)c1ccc(NC(=O)Cn2ncc(Cl)c(Cl)c2=O)cc1,-1,22,35,-13,31,18,.
O=C(C[n+]1cccc(NC(=O)c2ccccc2)c1)c1cccc([N+](=O)[O-])c1,0,-2,13,1,-5,0,.
O=C1c2cccc(O)c2C(=O)c2c(O)cc(CO)cc21,2,.,4,.,.,-135,.
CC1CCN(CCNC(=O)c2ccc3c(=O)n(Cc4ccc(Cl)cc4)c(=S)[nH]c3c2)CC1,33*,1,-5,1,-1,0,9
COc1ccc(-c2cc(-c3nc4ccccn4c3NCc3ccccc3)ccc2OC)cc1,23*,16,7,-13,-132,-28,5
N#CC1=C(c2ccccc2)/C(=C/c2ccccc2)OC1=O,17*,35,64*,4,5,-18,12
O=C1N(c2ccc(Cl)c(Cl)c2)CN(Cc2ccccc2)CN1n1cnnc1,-3,6,-16,0,-10,-10,.
Nc1ccccc1Nc1cc(-c2ccccc2)nn1-c1ccccc1,0,4,4,1,11,-6,.
N#Cc1nc(-c2ccc(OCc3ccc(Cl)cc3)cc2)oc1N1CCOCC1,25*,3,7,1,-16,1,4
Cc1cc(C)n(-c2nc(N(c3ccccc3)c3ccccc3)nc(-n3nc(C)cc3C)n2)n1,36*,32,17,1,-86,-14,14
COc1cccc2sc3ccc(NCCC4CCCN4C)cc3c(=O)c12 (centres undefined),53*,-21,15,2,-4,-124,1
O=C(CCOc1ccccc1)Nc1ccnn1C1CCN(CCc2ccccc2)CC1,-8,-4,22,1,3,10,.
Cc1cccc(/C(N)=N/OC(=O)c2cccc3ccccc23)c1,36*,-33,.,4,-3,-128,32
Cc1cccc(C)c1NC(=O)C1(C)CSCC(=O)N1CCOc1ccccc1 (centres undefined),.,.,.,.,-6,.,.
Cc1ccc(S(=O)(=O)NCc2ccc(C(=O)N3CCN(c4ccc([N+](=O)[O-])cc4)CC3)cc2)cc1,19*,-10,3,-5,-34,-18,19
Cc1cccn2c(=O)c3cc(C(=O)NCC4CCCO4)c(=N)n(CCN4CCOCC4)c3nc12 (centres undefined),31*,8,-2,1,-9,-6,-5
Cc1ccc(C)c2[nH]c(=O)c(CCNC(=O)c3cc4ccccc4o3)cc12,12*,-8,-9,-1,9,-16,18
CCCCCOc1ccc(/C=c2\sc3nc(=O)c(-c4ccccc4)nn3c2=O)cc1OC,0,-5,-3,2,23,-10,.
